According to ChEMBL document CHEMBL3779833, “Hydroxyurea derivatives of irofulven with improved antitumor efficacy” (Bioorg Med Chem Lett, 2016):
Calls of active or inactive are those of the source. No cut-off for these calls is given here.

Columns and labels:
[1] = Cytotoxicity against human CHRF-288-11 cells after 48 hrs by trypan blue exclusion assay; type: cell-based
How it was run: (§1)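 Cells exposed to drug for 48 h; growth measured by trypan blue exclusion. IC50 is the concentration giving 50% growth inhibition; values reported in nM.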

[2] = tested on: SK-MEL-5; experiment: Cytotoxicity against human SK-MEL-5 cells after 48 hrs by sulforhodamine B assay; type: functional, cell-based; details: SK-MEL-5, 48 h
[3] = tested on: 786-0; experiment: Cytotoxicity against human 786-0 cells after 48 hrs by sulforhodamine B assay; type: functional, cell-based; details: 786-0, 48 h
[4] = Cytotoxicity against human OVCAR8 cells after 48 hrs by sulforhodamine B assay; type: functional, cell-based; details: OVCAR-8, 48 h
[5] = tested on: U-251; experiment: Cytotoxicity against human U251 cells after 48 hrs by sulforhodamine B assay; type: functional, cell-based; details: U-251, 48 h
[6] = Cytotoxicity against human UACC257 cells after 48 hrs by sulforhodamine B assay; type: functional, cell-based; details: UACC-257, 48 h
[7] = tested on: HT-29; experiment: Cytotoxicity against human HT-29 cells after 48 hrs by sulforhodamine B assay; type: functional, cell-based; details: HT-29, 48 h
[8] = Cytotoxicity against human SNB19 cells after 48 hrs by sulforhodamine B assay; type: functional, cell-based; details: SNB-19, 48 h
[9] = Cytotoxicity against human PC3 cells after 48 hrs by sulforhodamine B assay; type: functional, cell-based; details: PC-3, 48 h
[10] = Cytotoxicity against human BT549 cells after 48 hrs by sulforhodamine B assay; type: functional, cell-based; details: BT-549, 48 h
[11] = tested on: ACHN; experiment: Cytotoxicity against human ACHN cells after 48 hrs by sulforhodamine B assay; type: functional, cell-based
[12] = Cytotoxicity against human DU145 cells after 48 hrs by sulforhodamine B assay; type: functional, cell-based; details: DU-145, 48 h, read-out: pIC50 (converted)
[13] = Cytotoxicity against human HOP92 cells after 48 hrs by sulforhodamine B assay; type: functional, cell-based; details: HOP-92, 48 h
[14] = tested on: T47D; experiment: Cytotoxicity against human T47D cells after 48 hrs by sulforhodamine B assay; type: functional, cell-based
[15] = Cytotoxicity against human HCT15 cells after 48 hrs by sulforhodamine B assay; type: functional, cell-based; details: HCT-15, 48 h
[16] = Cytotoxicity against human HCT116 cells after 48 hrs by sulforhodamine B assay; type: functional, cell-based; details: HCT-116, 48 h
[17] = Cytotoxicity against human IGROV1 cells after 48 hrs by sulforhodamine B assay; type: functional, cell-based; details: IGROV-1, 48 h
[18] = Selectivity index, ratio of IC50 for human CHRF-288-11 cells to IC50 for human MV522 cells; type: functional
How it was run: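 Ratio of the IC50 in megakaryocytic CHRF 288-11 (non-target) cells to the IC50 in MV522 adenocarcinoma (target) cells.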

[19] = Cytotoxicity against human SF539 cells after 48 hrs by sulforhodamine B assay; type: functional, cell-based; details: SF-539, 48 h
[20] = Cytotoxicity against human SKOV3 cells after 48 hrs by sulforhodamine B assay; type: functional, cell-based; details: SK-OV-3, 48 h
[21] = tested on: M14; experiment: Cytotoxicity against human M14 cells after 48 hrs by sulforhodamine B assay; type: functional, cell-based; details: M14, 48 h
[22] = tested on: SN12C; experiment: Cytotoxicity against human SN12C cells after 48 hrs by sulforhodamine B assay; type: functional, cell-based
[23] = Cytotoxicity against human NCI-ADR-RES cells after 48 hrs by sulforhodamine B assay; type: functional, cell-based
[24] = Cytotoxicity against human SW620 cells after 48 hrs by sulforhodamine B assay; type: functional, cell-based; details: SW-620, 48 h
[25] = Cytotoxicity against human LOXIMVI cells after 48 hrs by sulforhodamine B assay; type: functional, cell-based; details: LOX IMVI
[26] = tested on: NCI-H460; experiment: Cytotoxicity against human NCI-H460 cells after 48 hrs by sulforhodamine B assay; type: functional, cell-based; details: NCI-H460, 48 h, read-out: pIC50 (converted)
[27] = Cytotoxicity against human OVCAR3 cells after 48 hrs by sulforhodamine B assay; type: functional, cell-based; details: OVCAR-3, 48 h
[28] = tested on: NCI-H522; experiment: Cytotoxicity against human NCI-H522 cells after 48 hrs by sulforhodamine B assay; type: functional, cell-based; details: NCI-H522, 48 h
[29] = Cytotoxicity against human SNB75 cells after 48 hrs by sulforhodamine B assay; type: functional, cell-based; details: SNB-75, 48 h
[30] = Cytotoxicity against human Caki1 cells after 48 hrs by sulforhodamine B assay; type: functional, cell-based; details: CAKI-1, 48 h
[31] = tested on: NCI-H23; experiment: Cytotoxicity against human NCI-H23 cells after 48 hrs by sulforhodamine B assay; type: functional, cell-based; details: NCI-H23, 48 h
[32] = tested on: NCI-H322M; experiment: Cytotoxicity against human NCI-H322M cells after 48 hrs by sulforhodamine B assay; type: functional, cell-based
[33] = Cytotoxicity against human Hs 578T cells after 48 hrs by sulforhodamine B assay; type: functional, cell-based
[34] = tested on: A549; experiment: Cytotoxicity against human A549 cells after 48 hrs by sulforhodamine B assay; type: functional, cell-based; details: A549, 48 h, read-out: pIC50 (converted)
[35] = tested on: MDA-MB-435; experiment: Cytotoxicity against human MDA-MB-435 cells after 48 hrs by sulforhodamine B assay; type: functional, cell-based; details: MDA-MB-435, 48 h
[36] = tested on: SK-MEL-2; experiment: Cytotoxicity against human SK-MEL-2 cells after 48 hrs by sulforhodamine B assay; type: functional, cell-based; details: SK-MEL-2, 48 h
[37] = Cytotoxicity against human HOP62 cells after 48 hrs by sulforhodamine B assay; type: functional, cell-based; details: HOP-62, 48 h
[38] = tested on: KM12; experiment: Cytotoxicity against human KM12 cells after 48 hrs by sulforhodamine B assay; type: functional, cell-based; details: KM12, 48 h
[39] = tested on: MV522; experiment: Antitumor activity against human MV522 cells xenografted in Balb/c nu/nu mouse assessed as inhibition of tumor growth at 10 mg/kg, ip administered thrice a week for 3 weeks; type: functional, organism-based
How it was run: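 MV522 tumour xenografts in Balb/c nu/nu mice; drugs given intraperitoneally 3 times a week for 3 consecutive weeks at 10 mg/kg, the dose compared across agents; N = 8 per group.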

[40] = Cytotoxicity against human OVCAR4 cells after 48 hrs by sulforhodamine B assay; type: functional, cell-based; details: OVCAR-4, 48 h
[41] = tested on: EKVX; experiment: Cytotoxicity against human EKVX cells after 48 hrs by sulforhodamine B assay; type: functional, cell-based
[42] = Cytotoxicity against human UO31 cells after 48 hrs by sulforhodamine B assay; type: functional, cell-based; details: UO-31, 48 h
[43] = tested on: NCI-H226; experiment: Cytotoxicity against human NCI-H226 cells after 48 hrs by sulforhodamine B assay; type: functional, cell-based; details: NCI-H226, 48 h
[44] = tested on: A498; experiment: Cytotoxicity against human A498 cells after 48 hrs by sulforhodamine B assay; type: functional, cell-based; details: A498, 48 h
[45] = Cytotoxicity against human HCC2998 cells after 48 hrs by sulforhodamine B assay; type: functional, cell-based; details: HCC 2998, 48 h
[46] = tested on: Malme-3M; experiment: Cytotoxicity against human MALME-3M cells after 48 hrs by sulforhodamine B assay; type: functional, cell-based
[47] = tested on: MCF7; experiment: Cytotoxicity against human MCF7 cells after 48 hrs by sulforhodamine B assay; type: functional, cell-based; details: MCF7, 48 h
[48] = Cytotoxicity against human COLO205 cells after 48 hrs by sulforhodamine B assay; type: functional, cell-based; details: COLO 205, 48 h
[49] = tested on: SK-MEL-28; experiment: Cytotoxicity against human SK-MEL-28 cells after 48 hrs by sulforhodamine B assay; type: functional, cell-based; details: SK-MEL-28, 48 h
[50] = tested on: MDA-MB-231; experiment: Cytotoxicity against human MDA-MB-231 cells after 48 hrs by sulforhodamine B assay; type: functional, cell-based; details: MDA-MB-231, 48 h
[51] = Cytotoxicity against human RXF393 cells after 48 hrs by sulforhodamine B assay; type: functional, cell-based; details: RXF 393, 48 h
[52] = Cytotoxicity against human TK10 cells after 48 hrs by sulforhodamine B assay; type: functional, cell-based; details: TK-10, 48 h
[53] = Cytotoxicity against human OVCAR5 cells after 48 hrs by sulforhodamine B assay; type: functional, cell-based; details: OVCAR-5, 48 h
[54] = Cytotoxicity against human MV522 cells after 48 hrs by trypan blue exclusion assay; type: functional, cell-based; details: MV522, 48 h; how it was run: as §1
[55] = Cytotoxicity against human SF295 cells after 48 hrs by sulforhodamine B assay; type: functional, cell-based; details: SF-295, 48 h
[56] = Cytotoxicity against human SF268 cells after 48 hrs by sulforhodamine B assay; type: functional, cell-based; details: SF-268, 48 h

CC(=O)ON(CC1=C(C)C=C2C(=O)[C@](C)(O)C3(CC3)C(C)=C21)C(N)=O
IC50 [1]: 1900 nM

CC1=C(CN(O)C(N)=O)C2=C(C)C3(CC3)[C@@](C)(O)C(=O)C2=C1 [LP-184]
IC50 [2]: 63.1 nM | IC50 [3]: 126 nM | IC50 [4]: 316 nM | IC50 [5]: 126 nM | IC50 [6]: 251 nM | IC50 [7]: 126 nM | IC50 [8]: 126 nM | IC50 [9]: 398 nM | IC50 [10]: 158 nM | IC50 [11]: 31.6 nM | IC50 [12]: < 10 nM | IC50 [13]: 39.8 nM | IC50 [14]: 63.1 nM | IC50 [15]: 126 nM | IC50 [16]: 158 nM | IC50 [17]: 25.1 nM | Ratio IC50 [18]: 41.9 | IC50 [19]: 20 nM | IC50 [20]: 316 nM | IC50 [21]: 200 nM | IC50 [22]: 316 nM | IC50 [23]: 158 nM | IC50 [24]: 15800 nM | IC50 [25]: 316 nM | IC50 [26]: < 10 nM | IC50 [27]: 50.1 nM | IC50 [28]: 1000 nM | IC50 [29]: 31.6 nM | IC50 [30]: 50.1 nM | IC50 [31]: 15.8 nM | IC50 [32]: 100 nM | IC50 [33]: 501 nM | IC50 [34]: < 10 nM | IC50 [35]: 398 nM | IC50 [36]: 398 nM | IC50 [37]: 25.1 nM | IC50 [38]: 398 nM | TGI [39]: Active | IC50 [40]: 100 nM | IC50 [41]: 316 nM | IC50 [42]: 25.1 nM | IC50 [43]: 200 nM | IC50 [44]: 31.6 nM | IC50 [45]: 12.6 nM | IC50 [46]: 126 nM | IC50 [1]: 8800 nM | IC50 [47]: 1260 nM | IC50 [48]: 25.1 nM | IC50 [49]: 126 nM | IC50 [50]: 251 nM | IC50 [51]: 15.8 nM | IC50 [52]: 31.6 nM | IC50 [53]: 25.1 nM | IC50 [54]: 210 nM | IC50 [55]: 50.1 nM | IC50 [56]: 20 nM

NC(=O)NO [HYDROXYUREA]
IC50 [54]: > 650000 nM

CC1=C(CO)C2=C(C)C3(CC3)[C@@](C)(O)C(=O)C2=C1 [IROFULVEN]
IC50 [2]: 158 nM | IC50 [3]: 200 nM | IC50 [4]: 200 nM | IC50 [5]: 316 nM | IC50 [6]: 251 nM | IC50 [7]: 251 nM | IC50 [8]: 316 nM | IC50 [9]: 251 nM | IC50 [10]: 316 nM | IC50 [11]: 251 nM | IC50 [12]: < 100 nM | IC50 [13]: 316 nM | IC50 [14]: 200 nM | IC50 [15]: 316 nM | IC50 [16]: 200 nM | IC50 [17]: 158 nM | Ratio IC50 [18]: 4.1 | IC50 [19]: 158 nM | IC50 [20]: 251 nM | IC50 [21]: 251 nM | IC50 [22]: 398 nM | IC50 [23]: 251 nM | IC50 [24]: 631 nM | IC50 [25]: 631 nM | IC50 [26]: < 50.1 nM | IC50 [27]: 251 nM | IC50 [28]: 158 nM | IC50 [29]: 200 nM | IC50 [30]: 251 nM | IC50 [31]: 79.4 nM | IC50 [32]: 251 nM | IC50 [33]: 316 nM | IC50 [34]: < 126 nM | IC50 [35]: 1580 nM | IC50 [36]: 200 nM | IC50 [37]: 158 nM | IC50 [38]: 631 nM | TGI [39]: Active | IC50 [40]: 251 nM | IC50 [41]: 200 nM | IC50 [42]: 200 nM | IC50 [43]: 200 nM | IC50 [44]: 200 nM | IC50 [45]: 158 nM | IC50 [46]: 200 nM | IC50 [1]: 290 nM | IC50 [47]: 251 nM | IC50 [48]: 158 nM | IC50 [49]: 631 nM | IC50 [50]: 316 nM | IC50 [51]: 50.1 nM | IC50 [52]: 251 nM | IC50 [53]: 158 nM | IC50 [54]: 70 nM | IC50 [55]: 316 nM | IC50 [56]: 251 nM
